Tests used:
[1] = target: Induced myeloid leukemia cell differentiation protein Mcl-1 (Homo sapiens, UniProt Q07820); assay: Binding affinity to MCL-1 (unknown origin) assessed as dissociation constant incubated for 1 hrs by TR-FRET assay
MOLT-4 = assay: Antiproliferative activity against Bcl-xl dependent human MOLT-4 cells assessed as reduction in cell viability by measuring effect concentration by CellTiter-Glo reagent based assay; assay type: functional
NCI-H889 = assay: Antiproliferative activity against human NCI-H889 assessed as reduction in cell viability incubated for 48 hrs by CellTiter-Glo cell vaibility assay; assay type: functional, cell-based; conditions: NCI-H889, 48 h
Outline: (§1)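 Tumour cell lines (SCLC panel and AML panel) exposed to increasing concentrations for 48 hours, then cell viability measured. Cell-killing EC50 taken from the concentration-response.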

NCI-H211 = assay: Antiproliferative activity against human NCI-H211 assessed as reduction in cell viability incubated for 48 hrs by CellTiter-Glo cell vaibility assay; assay type: functional, cell-based; conditions: NCI-H211, 48 h; outline: as §1
NCI-H187 = assay: Antiproliferative activity against human NCI-H187 assessed as reduction in cell viability incubated for 48 hrs by CellTiter-Glo cell vaibility assay; assay type: functional, cell-based; conditions: NCI-H187, 48 h; outline: as §1
NCI-H345 = assay: Antiproliferative activity against human NCI-H345 assessed as reduction in cell viability incubated for 48 hrs by CellTiter-Glo cell vaibility assay; assay type: functional, cell-based; conditions: NCI-H345, 48 h; outline: as §1
NCI-H446 = assay: Antiproliferative activity against human NCI-H446 assessed as reduction in cell viability incubated for 48 hrs by CellTiter-Glo cell vaibility assay; assay type: functional, cell-based; conditions: NCI-H446, 48 h; outline: as §1
NCI-H1048 = assay: Antiproliferative activity against human NCI-H1048 assessed as reduction in cell viability incubated for 48 hrs by CellTiter-Glo cell vaibility assay; assay type: functional, cell-based; conditions: NCI-H1048, 48 h; outline: as §1
NCI-H69 = assay: Antiproliferative activity against human NCI-H69 assessed as reduction in cell viability incubated for 48 hrs by CellTiter-Glo cell vaibility assay; assay type: functional, cell-based; conditions: NCI-H69, 48 h; outline: as §1
[2] = Antiproliferative activity against human NCI-H847 assessed as reduction in cell viability incubated for 48 hrs by CellTiter-Glo cell vaibility assay; assay type: functional, cell-based; conditions: NCI-H847, 48 h; outline: as §1
NCI-H1417 = assay: Antiproliferative activity against human NCI-H1417 assessed as reduction in cell viability incubated for 48 hrs by CellTiter-Glo cell vaibility assay; assay type: functional, cell-based; conditions: NCI-H1417, 48 h; outline: as §1
DMS-79 = assay: Antiproliferative activity against human DMS 79 assessed as reduction in cell viability incubated for 48 hrs by CellTiter-Glo cell vaibility assay; assay type: functional, cell-based; conditions: DMS-79, 48 h; outline: as §1
NCI-H1836 = assay: Antiproliferative activity against human NCI-H1836 assessed as reduction in cell viability incubated for 48 hrs by CellTiter-Glo cell vaibility assay; assay type: functional, cell-based; conditions: NCI-H1836, 48 h; outline: as §1
GDM-1 = assay: Antiproliferative activity against human GDM-1 assessed as reduction in cell viability incubated for 48 hrs by CellTiter-Glo cell vaibility assay; assay type: functional, cell-based; conditions: GDM-1, 48 h; outline: as §1
EOL1 = assay: Antiproliferative activity against human EOL1 assessed as reduction in cell viability incubated for 48 hrs by CellTiter-Glo cell vaibility assay; assay type: functional, cell-based; conditions: EOL1, 48 h; outline: as §1
MOLM-13 = assay: Antiproliferative activity against human MOLM-13 assessed as reduction in cell viability incubated for 48 hrs by CellTiter-Glo cell vaibility assay; assay type: functional, cell-based; conditions: MOLM-13, 48 h; outline: as §1
HL-60 = assay: Antiproliferative activity against human HL-60 assessed as reduction in cell viability incubated for 48 hrs by CellTiter-Glo cell vaibility assay; assay type: functional, cell-based; conditions: HL-60, 48 h; outline: as §1
MV4-11 = assay: Antiproliferative activity against human MV4-11 assessed as reduction in cell viability incubated for 48 hrs by CellTiter-Glo cell vaibility assay; assay type: functional, cell-based; conditions: MV4-11, 48 h; outline: as §1
ML-2 = assay: Antiproliferative activity against human ML-2 assessed as reduction in cell viability incubated for 48 hrs by CellTiter-Glo cell vaibility assay; assay type: functional, cell-based; conditions: ML-2, 48 h; outline: as §1
SIG-M5 = assay: Antiproliferative activity against human SIG-M5 assessed as reduction in cell viability incubated for 48 hrs by CellTiter-Glo cell vaibility assay; assay type: functional, cell-based; conditions: SIG-M5, 48 h; outline: as §1
OCI-AML2 = assay: Antiproliferative activity against human OCI-AML2 assessed as reduction in cell viability incubated for 48 hrs by CellTiter-Glo cell vaibility assay; assay type: functional, cell-based; conditions: OCI-AML2, 48 h; outline: as §1
[3] = Antiproliferative activity against human MOLM16 assessed as reduction in cell viability incubated for 48 hrs by CellTiter-Glo cell vaibility assay; assay type: functional, cell-based, MOLM-16; conditions: MOLM16, 48 h; outline: as §1
OCI-AML-5 = assay: Antiproliferative activity against human OCI-AML5 assessed as reduction in cell viability incubated for 48 hrs by CellTiter-Glo cell vaibility assay; assay type: functional, cell-based; conditions: OCI-AML-5, 48 h; outline: as §1
THP-1 = assay: Antiproliferative activity against human THP-1 assessed as reduction in cell viability incubated for 48 hrs by CellTiter-Glo cell vaibility assay; assay type: functional, cell-based; conditions: THP-1, 48 h; outline: as §1
Kasumi 1 = assay: Antiproliferative activity against human Kasumi 1 assessed as reduction in cell viability incubated for 48 hrs by CellTiter-Glo cell vaibility assay; assay type: functional, cell-based; conditions: Kasumi 1, 48 h; outline: as §1
KG-1 = assay: Antiproliferative activity against human KG-1 assessed as reduction in cell viability incubated for 48 hrs by CellTiter-Glo cell vaibility assay; assay type: functional, cell-based; conditions: KG-1, 48 h; outline: as §1
[4] = Antiproliferative activity against human HNT-34 assessed as reduction in cell viability incubated for 48 hrs by CellTiter-Glo cell vaibility assay; assay type: functional, cell-based; conditions: HNT-34, 48 h; outline: as §1
[5] = Antiproliferative activity against human PL-21 assessed as reduction in cell viability incubated for 48 hrs by CellTiter-Glo cell vaibility assay; assay type: functional, cell-based; conditions: PL-21, 48 h; outline: as §1
SKM-1 = assay: Antiproliferative activity against human SKM-1 assessed as reduction in cell viability incubated for 48 hrs by CellTiter-Glo cell vaibility assay; assay type: functional, cell-based; conditions: SKM-1, 48 h; outline: as §1
[6] = Antiproliferative activity against human UKE-1 harboring JAK2 V617F mutant assessed as reduction in cell viability incubated for 48 hrs by CellTiter-Glo cell vaibility assay; assay type: functional, cell-based; conditions: UKE1, 48 h; outline: as §1
SET-2 = assay: Antiproliferative activity against human SET2 harboring JAK2 V617F mutant assessed as reduction in cell viability incubated for 48 hrs by CellTiter-Glo cell vaibility assay; assay type: functional, cell-based; conditions: SET-2, 48 h; outline: as §1
HEL = assay: Antiproliferative activity against human HEL harboring JAK2 V617F mutant assessed as reduction in cell viability incubated for 48 hrs by CellTiter-Glo cell vaibility assay; assay type: functional, cell-based; outline: as §1
[7] = Antiproliferative activity against human OCI-M2 assessed as reduction in cell viability incubated for 48 hrs by CellTiter-Glo cell vaibility assay; assay type: functional, cell-based; conditions: OCI-M2, 48 h; outline: as §1
[8] = Antiproliferative activity against human OCI-M1 assessed as reduction in cell viability incubated for 48 hrs by CellTiter-Glo cell vaibility assay; assay type: functional, cell-based; conditions: OCI-M1, 48 h; outline: as §1
OCI-AML-3 = assay: Antiproliferative activity against human OCI-AML-3 assessed as reduction in cell viability incubated for 48 hrs by CellTiter-Glo cell vaibility assay; assay type: functional, cell-based; conditions: OCI-AML-3, 48 h; outline: as §1
NOMO-1 = assay: Antiproliferative activity against human NOMO-1 assessed as reduction in cell viability incubated for 48 hrs by CellTiter-Glo cell vaibility assay; assay type: functional, cell-based; conditions: NOMO-1, 48 h; outline: as §1
[9] = Antiproliferative activity against human ME-1 assessed as reduction in cell viability incubated for 48 hrs by CellTiter-Glo cell vaibility assay; assay type: functional, cell-based; conditions: ME-1, 48 h; outline: as §1
[10] = Inhibition of granulocyte colony formation in human bone marrow cells at 0.1 to 20 uM incubated for 14 to 16 days by light microscopic analysis; assay type: toxicity, cell-based; conditions: bone marrow cell, dose lower 0.1 µM, time lower 14 day, dose upper 20 µM, time upper 16 day
Outline: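 Isolated human bone marrow cells cultured in semisolid medium with increasing inhibitor concentrations; granulocyte (neutrophil) colonies counted by light microscopy after 15–16 days; triplicate means with SD; Student's t test versus solvent control.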

[11] = Inhibition of granulocyte colony formation in human bone marrow cells at 0.1 to 20 uM incubated for 14 to 16 days in presence of docetaxel by light microscopic analysis; assay type: toxicity, cell-based; conditions: bone marrow cell, dose lower 0.1 µM, time lower 14 day, dose upper 20 µM, time upper 16 day
Outline: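 Human bone marrow granulocyte colony-forming assay in semisolid medium, increasing inhibitor concentrations ± 5 nM docetaxel; colonies counted by light microscopy after 14 days; triplicate means with SD; combinations compared with docetaxel alone by Student's t test.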

Induced myeloid leukemia cell differentiation protein Mcl-1, sequence (Q07820 whole entry): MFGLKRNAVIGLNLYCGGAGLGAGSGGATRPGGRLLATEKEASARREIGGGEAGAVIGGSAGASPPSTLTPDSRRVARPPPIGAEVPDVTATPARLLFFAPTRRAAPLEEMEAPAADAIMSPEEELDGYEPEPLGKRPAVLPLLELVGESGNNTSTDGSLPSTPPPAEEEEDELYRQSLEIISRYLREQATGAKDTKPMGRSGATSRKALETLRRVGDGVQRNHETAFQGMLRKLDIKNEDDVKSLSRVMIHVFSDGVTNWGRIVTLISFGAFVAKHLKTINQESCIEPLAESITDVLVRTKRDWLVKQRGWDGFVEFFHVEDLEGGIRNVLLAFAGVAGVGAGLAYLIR

CC1(C)CCC(CN2CCN(c3ccc(C(=O)NS(=O)(=O)c4ccc(NCC5CCOCC5)c([N+](=O)[O-])c4)c(Oc4cnc5[nH]ccc5c4)c3)CC2)=C(c2ccc(Cl)cc2)C1 [VENETOCLAX]
Ki [1]: > 444 nM | EC50 (MOLT-4): > 5000 nM | EC50 (NCI-H889): 15 nM | EC50 (NCI-H211): 330 nM | EC50 (NCI-H187): 850 nM | EC50 (NCI-H345): 1200 nM | EC50 (NCI-H446): 2400 nM | EC50 (NCI-H1048): 2700 nM | EC50 (NCI-H69): 3860 nM | EC50 [2]: 3900 nM | EC50 (NCI-H1417): 4100 nM | EC50 (DMS-79): 4620 nM | EC50 (NCI-H1836): 5000 nM | EC50 (GDM-1): 100 nM | EC50 (EOL1): 100 nM | EC50 (MOLM-13): 100 nM | EC50 (HL-60): 100 nM | EC50 (MV4-11): 100 nM | EC50 (ML-2): 100 nM | EC50 (SIG-M5): 100 nM | EC50 (OCI-AML2): 100 nM | EC50 [3]: 40 nM | EC50 (OCI-AML-5): 110 nM | EC50 (THP-1): 820 nM | EC50 (Kasumi 1): 1000 nM | EC50 (KG-1): 1200 nM | EC50 [4]: 1700 nM | EC50 [5]: 1810 nM | EC50 (SKM-1): 2530 nM | EC50 [6]: 3060 nM | EC50 (SET-2): 3330 nM | EC50 (HEL): 3370 nM | EC50 [7]: 4050 nM | EC50 [8]: > 5000 nM | EC50 (OCI-AML-3): > 5000 nM | EC50 (NOMO-1): > 5000 nM | EC50 [9]: > 5000 nM | Activity [10]: Toxic | Activity [11]: Toxic
